# Screening data as filed in PubChem BioAssay.
# A selection: hits, their analogues and other compounds. The true share with any hit is near 2.2%.
# miR122 inh = miR-122 Renilla sensor signal increase in Huh7, primary screen, miR-122 inhibitor project, cell-based, single point, plate reader. hit rate 0.3% among 340,000. AID 602342, 2012. Huh7 miR-122 Renilla luciferase sensor, 48 h; neutral wells = 0, positive control = 100. activation (reporter increase), % at 12.5 µM;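 active means mean replicate activation score at least 90 and every replicate individually at or above 90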;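 further: higher luciferase means less miR-122 activity so hits act as miR-122 inhibitors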
# NR2E3 ag-1 = NR2E3 agonists in two-hybrid cells, primary screen, cell-based, luminescence, CHO-S, Gal4-NCOR/VP16-NR2E3 | inhibition of corepressor binding, % at 3.98 µM | luciferase | hit rate 0.35% among 360,000 | Photoreceptor-specific nuclear receptor (Homo sapiens), Q9Y5X4;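 active means inhibition above the mean of all tested compounds plus 3 SD, cut at about 70% in these data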;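 further: 0% = DMSO with NR2E3 transfected cells and 100% = cells lacking NR2E3 construct; higher means lower luciferase signal from less NR2E3 corepressor binding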
# Target sequence (Q9Y5X4 whole entry, looked up, the tested form may be a part): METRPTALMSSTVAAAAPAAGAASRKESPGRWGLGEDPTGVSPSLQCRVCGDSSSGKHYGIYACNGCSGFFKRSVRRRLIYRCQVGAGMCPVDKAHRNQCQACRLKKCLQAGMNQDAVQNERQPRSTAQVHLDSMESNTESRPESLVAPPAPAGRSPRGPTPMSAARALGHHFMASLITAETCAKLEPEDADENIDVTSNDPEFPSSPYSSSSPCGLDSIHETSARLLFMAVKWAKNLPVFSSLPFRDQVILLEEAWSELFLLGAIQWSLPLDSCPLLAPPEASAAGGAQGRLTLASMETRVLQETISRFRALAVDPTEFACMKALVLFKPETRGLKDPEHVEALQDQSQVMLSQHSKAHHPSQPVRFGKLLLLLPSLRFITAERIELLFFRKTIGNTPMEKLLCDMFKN
# Jurkat NFkB inh = inhibitors of induced NF-kB luciferase reporter, primary screen, TCR NF-kB activation inhibitor project, cell-based, luminescence, uHTS | Jurkat, PMA/ionomycin-induced NF-kB luciferase reporter | inhibition, % at 4 µM | hit rate 0.53% among 330,000 | AID 435003, 2010; in the data active means inhibition above about 50%
# 697 NFkB inh = inhibitors of PMA/ionomycin-induced NF-kB reporter, 697 cells, primary screen, B-cell NF-kB inhibitor project, cell-based, luminescence, uHTS; 697 B-cell NF-kB luciferase reporter, 16 h; inhibition, % at 4 µM; hit rate 0.33% among 330,000; AID 435022, 2010; in the data active means inhibition above about 35%
# NR2E3 ag-2 = inhibitors of NR2E3-RetCOR corepressor binding, primary screen, NR2E3 agonist project, biochemical, TR-FRET, GST-NR2E3, biotin-RetCOR. Photoreceptor-specific nuclear receptor (Homo sapiens), Q9Y5X4. 1536-well. inhibition of corepressor binding, % at 4.78 µM. hit rate 0.12% among 320,000. AID 2300, 2010;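 active means percent inhibition above the cutoff of mean plus 3 SD of all tested compounds, set per screening campaign, cut at about 20% in these data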;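 further: 0% = DMSO wells and 100% = biotin wells as full block of FRET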
#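 Material: NR2E3–RetCOR corepressor complex / Incubation: Compound–protein incubation for 5 h at 4 °C / Dosing: compound at 4.8 µM, single dose / Detection: time-resolved FRET / Benchmarks: high control biotin, low control 0.6% DMSO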
# FGF22 binding = binders of human FGF22 protein, primary screen, FGF22 synaptogenesis inhibitor project, biophysical, thermal shift, single point. Fibroblast growth factor 22 (Homo sapiens), Q9HCT0. recombinant FGF22 thermal shift, SYPRO orange fluorescence; percent of sucrose octasulfate shift, DMSO zero. activity (Tm shift, normalised), % at 9.99 µM. hit rate 1.5% among 340,000;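 active means mean Tm shift, scaled 0 neutral to 100 positive control, at about 1.3% or above, every replicate too, limit read from the data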
# Target sequence (Q9HCT0 whole entry, looked up): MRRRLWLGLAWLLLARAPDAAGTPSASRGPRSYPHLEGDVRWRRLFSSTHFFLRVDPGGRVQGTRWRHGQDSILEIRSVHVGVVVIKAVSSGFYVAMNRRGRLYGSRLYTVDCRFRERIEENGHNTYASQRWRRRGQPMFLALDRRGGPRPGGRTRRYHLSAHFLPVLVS
# 697 NFkB conf = PMA/ionomycin-induced NF-kB reporter inhibitors, 697 retest, confirmation, B-cell NF-kB inhibitor project, cell-based, luminescence, single concentration. AID 449746, 2010. 697 B-cell NF-kB luciferase, 16 h. hit rate 35% among 2,000. inhibition, % at 4 µM. shares compounds with 697 NFkB inh; in the data active means inhibition mostly above about 28%, no sharp cut-off; inactive means mostly below about 22%
# An asterisk follows results filed as active; i = inactive; x = not tested or not shown; [ ] = dose if it differs, or a comment.
SMILES,miR122 inh,NR2E3 ag-1,Jurkat NFkB inh,697 NFkB inh,NR2E3 ag-2,FGF22 binding,697 NFkB conf
NNC(=O)COc1ccc(-c2nccc(-c3ccc(F)cc3)n2)cc1,-10.5,12.2,7.5,60.5*,0.5,0.3,50.2*
CC(C)NC(=O)N(C)C[C@H]1Oc2cc(C#CCN(C)C)ccc2S(=O)(=O)N([C@@H](C)CO)C[C@@H]1C,12.0[16.7 µM],x,x,x,x,0.0,x
O=S(=O)(NCC[C@@H]1CC[C@H](NS(=O)(=O)c2ccccc2Cl)[C@H](CO)O1)c1ccc(F)cc1,x,x,x,x,x,-0.4,x
CC1C(=O)N2CCCc3cc(NC(=O)c4ccccc4Br)cc1c32 (centres undefined),5.0,8.7,16.6,40.9*,-2.2,-0.1,22.6
C/C=C/c1ccc2c(c1)O[C@@H](CN(C)C(=O)Cc1ccncc1)[C@H](C)CN([C@H](C)CO)S2(=O)=O,-3.4[16.7 µM],x,x,x,x,0.2,x
CC1CCN(S(=O)(=O)c2ccc([N+](=O)[O-])cc2)CC1,x,-21.8,5.5,14.5,-2.8,0.2,x
Cc1cc2nc(-c3ccc(SCc4ccc(C(=O)O)cc4)nc3)[nH]c2cc1C,x,-65.5,x,x,4.8,0.3,x
COc1cccc(CNC(C)C(=O)Nc2ccc3c(c2)OCCO3)c1 (centres undefined),x,-18.7,-2.2,-2.0,2.1,0.0,x
COc1ccc(OC)c(-c2csc(NC(=O)Cc3ccccc3OC)n2)c1,27.4,-24.3,4.6,1.0,2.6,-0.2,x
Cc1ccc(NC(=O)c2nc[nH]c2C(=O)NCCCNC(=O)c2[nH]cnc2C(=O)Nc2ccc(C)cc2)cc1,-5.6,-32.0,-145.3,36.3*,x,x,15.7
O=C(NCCc1ccccc1)[C@H]1[C@H](CO)[C@H]2Cn3c(cccc3=O)[C@@H]1N2Cc1ccccn1,x,x,x,x,x,0.1,x
O=S(=O)(c1ccc2c(c1)C(=NO)c1cc(S(=O)(=O)N3CCCCC3)ccc1-2)N1CCCCC1,3.8,-4.4,25.4,103.8*,1.7,x,-32.8
O=C(c1ccc(F)cc1)N1CC(=O)N2[C@@H](CO)[C@@H](c3ccc(-c4cccnc4)cc3)[C@@H]2C1,x,x,x,x,x,-0.2,x
Brc1ccccc1-n1nnc(-c2cnc3ccccc3c2)n1,x,-89.6,-149.8,-305.7,-0.5,-0.3,-320.8
CN1[C@@H]2c3ccc(-c4ccccc4F)c(=O)n3C[C@@H]2[C@@H](CO)[C@@H]1C(=O)NCc1ccc(F)cc1,-5.0[16.7 µM],x,x,x,x,0.0,x
CO[C@@H]1CN(C)C(=O)c2ccc(NS(C)(=O)=O)cc2OC[C@H](C)N(Cc2ccccn2)C[C@@H]1C,-20.2[16.7 µM],x,x,x,x,x,x
CC(=O)c1ccc(S(=O)(=O)Nc2ccc(Cl)c(S(=O)(=O)N3CCCC3)c2)cc1,x,-25.0,-56.0,-2.4,x,0.0,x
Cc1ccc(C)c(S(=O)(=O)N2CCN(C(=O)Cn3c(C(F)(F)F)nc4ccccc43)CC2)c1,0.1,24.2,9.5,37.0*,3.3,x,6.9
C[C@H]1CN([C@@H](C)CO)C(=O)c2cccc(NC(=O)Nc3ccccc3)c2O[C@H]1CN(C)S(C)(=O)=O,6.4[16.7 µM],x,x,x,x,-0.1,x
O=C(c1ccc(F)cc1)c1ccc(N2CCCCC2)cc1,-1.1,-164.0,-84.2,-91.2,5.3,0.1,x
COc1ccc(CNC(=O)C[C@@H]2CC[C@@H]3[C@@H](COc4ccc(NC(=O)C5CC5)cc4C(=O)N3C)O2)cc1,-4.8[16.7 µM],x,x,x,x,-0.2,x
c1ccc([C@H]2CN3C(=N2)Sc2ccccc23)cc1,0.8,-108.7,-136.9,-267.9,-2.3,45.2*,-347.4
Cc1ccc(NC(=O)CN2C(=O)S/C(=C\c3ccc(-c4cccc(C(=O)O)c4C)o3)C2=O)cc1,x,x,3.3,-1.2,-1.5,x,x
CO[C@@H]1CN(C)C(=O)c2ccc(NC(=O)C3CC3)cc2OC[C@@H](C)N(C(=O)Nc2ccc(C(F)(F)F)cc2)C[C@H]1C,x,x,x,x,x,-0.2,x
CCC(C)(C)c1ccc(OCCCC[n+]2ccccc2)c(C(C)(C)CC)c1,x,-1.9,44.8,77.6*,2.6,-0.2,34.2*
SMILES,miR122 inh,NR2E3 ag-1,Jurkat NFkB inh,697 NFkB inh,NR2E3 ag-2,FGF22 binding,697 NFkB conf
COc1ccc(C(=O)N=c2sc3c(C)ccc(OC)c3n2C)cc1,x,-99.6,-29.7,-298.7,4.7,-0.1,-336.6
N=c1ccn2c(n1)OC1C(O)C(CO)OC12 (centres undefined),-4.9,-18.7,28.1,54.3*,-0.4,0.0,59.7*
Cc1oc(-c2ccc(-c3ccccc3)cc2)nc1CN1CCN(CC(=O)N(C)C)CC1,x,-170.7,-14.9,-267.3,2.8,0.3,-262.8
O=C(Nc1ccc2c(c1)[C@@H]1C[C@H](CC(=O)N3CCOCC3)O[C@@H](CO)[C@@H]1O2)c1cccnc1,-3.9[16.7 µM],x,x,x,x,0.0,x
CCOC(=O)C1CCCc2c1[nH]c1ccc(Cl)cc21 (centres undefined),0.8,9.3,-26.7,-426.6,-2.7,0.1,-14.9
C[C@@H]1CN([C@@H](C)CO)S(=O)(=O)c2ccc(C3=CCCCC3)cc2O[C@H]1CN(C)C(=O)Cc1cccnc1,6.8[16.7 µM],x,x,x,x,-0.2,x
CCC1CCCCN1CCCNC(=O)c1ccc2nc(N3CCCCC3)sc2c1 (centres undefined),2.4,-93.0,-93.4,-298.4,-3.6,-0.3,-309.5
COc1ccc(OCC(=O)Nc2c(C(=O)N3CCN(C)CC3)oc3ccccc23)cc1,6.2,10.0,-12.0,-6.1,-0.3,0.0,x
CCOc1ccc(N=C(NN)c2ccc3ccccc3n2)cc1,x,22.8,13.3,-251.8,1.2,x,-42.7
CNC[C@@H]1Oc2ccc(NS(=O)(=O)c3ccc(OC)cc3)cc2C(=O)N([C@H](C)CO)C[C@@H]1C,-1.6[16.7 µM],x,x,x,x,-0.3,x
CC(=O)/C(C#N)=C1\NC(=O)C(Cc2ccccc2C)S1 (centres undefined),13.0,5.3,19.2,i,-1.1,0.0,i
CCn1c(=O)cc(OCC(=O)N(C)C2CCCCC2)c2ccccc21,-1.9,-5.3,-2.1,39.0*,-1.4,x,43.9*
C[C@H](CO)N1C[C@H](C)[C@@H](CN(C)C(=O)Nc2ccc3c(c2)OCO3)Oc2c(NC(=O)Nc3ccc(C(F)(F)F)cc3)cccc2C1=O,-2.7,13.8,-3.3,45.7*,x,-0.5,16.1
Oc1ccc(Oc2ccc3c(C(F)(F)F)cc(C(F)(F)F)nc3n2)cc1,-6.9,-16.1,13.2,46.1*,-0.2,x,22.2
O=C(C[C@@H]1CC[C@H]2[C@@H](COC[C@@H](O)CN2Cc2ccc(F)cc2)O1)N1CCc2ccccc2C1,19.3[16.7 µM],x,x,x,x,-1.4,x
O=C(Nc1nccs1)c1sc2ccccc2c1Cl,0.3,-147.1,-114.9,-352.3,0.8,x,-326.2
CNC(=S)N/N=C/c1cn(CCOc2ccccc2OC)c2ccccc12,x,3.3,-13.4,35.3*,1.1,x,14.9
CCn1c(-c2cccs2)nc2ccccc21,0.4,-25.3,-9.3,-10.5,2.1,x,x
